# Hits are enriched below; roughly 1.3% of the tested compounds scored in any of these assays.
# NR2E3 ag-1: activates human NR2E3 receptor | AID 602229 | 360,000 compounds, 0.35% hits | CHO-S Gal4-NCOR/VP16-NR2E3 two-hybrid, luciferase | inhibition of corepressor binding, % at 3.98 µM;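 active = inhibition above the mean of all tested compounds plus 3 SD, cut at about 70% in these data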;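 also: 0% = DMSO with NR2E3 transfected cells and 100% = cells lacking NR2E3 construct; higher means lower luciferase signal from less NR2E3 corepressor binding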
# PP1 counter: blocks human PP1-alpha phosphatase, a PP5 counter-screen | P62136 | purified PP1alpha, OMFP fluorescence | inhibition, % at 6.7 µM | 320,000 compounds, 0.9% hits;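 active = inhibition above the mean inhibition of all tested compounds plus 3 SD, computed separately for each screening campaign, cut at about 15% in these data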
# Target sequence (P62136 whole entry, looked up): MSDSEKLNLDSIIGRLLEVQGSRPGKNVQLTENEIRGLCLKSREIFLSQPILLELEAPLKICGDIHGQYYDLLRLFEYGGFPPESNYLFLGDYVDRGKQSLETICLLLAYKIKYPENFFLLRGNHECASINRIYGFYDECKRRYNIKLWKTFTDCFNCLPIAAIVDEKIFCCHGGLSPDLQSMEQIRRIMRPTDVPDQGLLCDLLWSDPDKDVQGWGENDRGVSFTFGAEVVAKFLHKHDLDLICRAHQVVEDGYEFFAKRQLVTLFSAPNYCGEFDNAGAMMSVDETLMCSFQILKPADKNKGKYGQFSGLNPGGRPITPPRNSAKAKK
# PP5 primary: inhibitors of human protein phosphatase 5 (PP5). AID 1987. purified PP5c, OMFP substrate fluorescence. 320,000 compounds, 0.18% hits. P53041. inhibition, % at 6.7 µM;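 active = inhibition above the campaign's mean inhibition across all tested compounds plus 3 SD, cut at about 9.5% in these data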;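 also: 0% = DMSO only and 100% = 100 µM cantharidin control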
# NR2E3 ag-2: activates human photoreceptor nuclear receptor NR2E3 | GST-NR2E3/biotin-RetCOR TR-FRET, 1536-well | inhibition of corepressor binding, % at 4.78 µM | 320,000 compounds, 0.12% hits;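 active = percent inhibition above the cutoff of mean plus 3 SD of all tested compounds, set per screening campaign, cut at about 20% in these data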;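 also: 0% = DMSO wells and 100% = biotin wells as full block of FRET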
#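 System: GST-tagged NR2E3 plus biotinylated RetCOR corepressor; Buffer or medium: pH 7.5 Tris-based buffer; Probe or stimulus: RetCOR corepressor, biotinylated, 7 nM; Doses: compound at 4.8 µM, single dose; Schedule: 5 h incubation at 4 °C; Technique: time-resolved FRET; Evaluation: percent inhibition of TR-FRET ratio; Replication: one well per compound, singlicate testing.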
# NR2E3 ag confirm: confirmation of human NR2E3 agonists; shares compounds with NR2E3 ag-1; CHO-S mammalian two-hybrid NR2E3-NCOR, luciferase luminescence; inhibition, % at 3.98 µM; 2,300 compounds, 51% hits; AID 624378;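 active = average inhibition above a cutoff equal to the mean inhibition of all tested compounds plus one SD, cut at about 70% in these data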;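 also: 0% = DMSO in NR2E3 cells and 100% = DMSO in cells lacking NR2E3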
# VP16 counter: GAL4-VP16 reporter inhibition in NR2E3 agonist counterscreen | shares compounds with NR2E3 ag-1 | CHO-S GAL4-VP16 luciferase reporter, luminescence | inhibition, % at 3.98 µM | 2,300 compounds, 29% hits | AID 624379;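 active = mean inhibition above a cutoff equal to the average over all tested compounds plus one standard deviation, cut at about 70% in these data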;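 also: luciferase from a UAS reporter driven by GAL4-VP16 transactivation; 0% = DMSO with VP16-transfected cells and 100% = DMSO with cells lacking VP16; higher means less reporter light so more repression of VP16 activity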
# Starred values were filed as active, the others as inactive; nt = not tested or not shown.
SMILES,NR2E3 ag-1,PP1 counter,PP5 primary,NR2E3 ag-2,NR2E3 ag confirm,VP16 counter
O=C(NC1CC1)c1ccc2c(c1)S(=O)(=O)c1cc(Cl)ccc1C2=O,nt,-3,1,1,nt,nt
S=C(Nc1ccc(Br)cc1)Nc1ccc2c(c1)OCCO2,50,4,2,2,-85,-79
COc1ccc(CNC(=O)c2cccc3c(-c4cccc(C(N)=O)c4)coc23)cc1OC,53,nt,nt,nt,64,57
O=C(O)CCSc1nnc(-c2ccc3c(c2)OCO3)o1,53,-4,1,2,30,40
O=C(Nc1ccccc1C(=O)Nc1ccccc1C(=O)O)c1ccccc1,-2,6,2,-6,nt,nt
O=C(/C=C/c1ccco1)NC(=S)Nc1ccccc1,-42,1,4,-1,nt,nt
Cc1nn(Cc2ccc(Cl)c(Cl)c2)c(C)c1NC(=O)c1cc(-c2ccco2)on1,51,3,1,2,79*,66
CCCCCOc1ccc(Br)cc1CSC(=N)N,61,nt,nt,nt,90*,59
COCCNC(=S)N/N=C(\C)c1ccccc1OC,-8,1,2,3,nt,nt
O=C(COc1ccc(S(=O)(=O)N2CCOCC2)cc1)NC1CCCCC1,-6,-2,1,5,nt,nt
Cn1c(Sc2nc3ccccc3n2C)nc2ccccc21,76*,-4,0,-2,58,19
O=S(=O)(c1cc(F)ccc1F)N1CCN(c2ncnc3ccccc23)CC1,88*,nt,nt,nt,92*,74*
CN(C)S(=O)(=O)c1ccc(N2CCCC2)c(C(=O)N2CCN(S(=O)(=O)c3ccc(F)c(F)c3)CC2)c1,-21,nt,nt,nt,nt,nt
Cn1nc(C(F)(F)F)c(/C=N/OC(=O)c2ccccc2)c1Sc1ccc(Cl)cc1,-5,2,0,1,nt,nt
Cc1cc(N(C)C(=O)c2ccc3c(c2)S(=O)(=O)c2cc(Cl)ccc2C3=O)c(C(F)(F)F)o1,5,nt,nt,nt,nt,nt
CC(CNC(=O)c1cc(COc2ccc3ncccc3c2)on1)c1ccccc1 (centres undefined),105*,-3,0,0,96*,80*
O=C(Nc1ccccc1SC(=O)c1ccccc1)c1ccccc1,-82,nt,nt,nt,nt,nt
COc1ccc(-c2nc3c4ccccc4ccn3c2Cc2ccccc2)cc1OC,-88,nt,nt,nt,nt,nt
COc1cccc(N2CCN(c3ncnc4c3[nH]c3ccc(F)cc34)CC2C)c1 (centres undefined),109*,3,5,1,101*,100*
O=c1[nH][nH]c(-c2ccccc2)c1C=Nc1ccc(C(F)(F)F)cc1,9,0,2,1,nt,nt
NS(=O)(=O)c1cccc(C(=O)N2CCCc3ccccc32)c1,-10,nt,nt,nt,nt,nt
CCn1ncc(/C=C/C(=O)Nc2c(C)nn(Cc3ccc(Cl)cc3Cl)c2C)c1C,50,4,3,-3,32,40
Cc1ccc(NC(=O)c2ccccc2NS(=O)(=O)c2ccc(Cl)s2)cc1S(=O)(=O)N1CCOCC1,90*,5,7,2,99*,78*
Cc1ccc([C@H]2C(C(=O)O)=CC[C@@H](c3ccc(Cl)cc3)N2S(=O)(=O)c2ccccc2C)cc1,48,nt,nt,nt,28,31
C#CCOCCOCCOCCNc1nc(N2CCN(C(=O)[C@H](CCCCN)n3cc(C(N)CO)nn3)CC2)nc(N2CCN(C(=O)[C@H](CCCCN)n3cc(C(N)COC(=O)C(F)(F)F)nn3)CC2)n1 (some centres undefined),nt,-1,1,-3,nt,nt
SMILES,NR2E3 ag-1,PP1 counter,PP5 primary,NR2E3 ag-2,NR2E3 ag confirm,VP16 counter
CCc1cc(C(=O)NC2CCCc3c2cnn3-c2ccc(F)cc2F)no1 (centres undefined),35,nt,nt,nt,nt,nt
O=C(NNc1c([N+](=O)[O-])cc(C(F)(F)F)cc1[N+](=O)[O-])c1ccco1,61,-1,2,-4,69,57
COc1ccccc1C(=O)Nc1nc2ccc(S(C)(=O)=O)cc2s1,-49,4,1,0,nt,nt
CCN(CC)CC(C)(C)C(=O)/C=C/c1ccc(/C=C/C(=O)C(C)(C)CN(CC)CC)cc1,103*,nt,nt,nt,96*,56
Cn1cc(CNCc2ccc(OC(F)(F)F)cc2)c(-c2ccc3c(c2)OCCO3)n1,76*,-2,0,-2,90*,79*
O=c1cc(C(F)(F)F)[nH]c2ccc(OC(F)(F)F)cc12,79*,1,0,1,100*,73*
COC(=O)CCC(=O)OC1(C)C(=O)C2=CN(Cc3ccco3)C(c3ccc(OC)cc3)=CC2=C(Br)C1=O (centres undefined),nt,0,3,-1,nt,nt
O=S(=O)(NCc1cn2ccccc2n1)c1ccccc1F,-4,-1,-2,1,nt,nt
CC(C)CC(N)c1csc(Nc2ccc(C(=O)NCCO)cc2)n1 (centres undefined),-33,nt,nt,nt,nt,nt
COCCCNC(=S)N/N=C/c1ccccc1O,74*,-5,-1,3,-37,-11
Cc1ccc(C=C2SC(=S)N(CCCC(=O)Nc3cccc(C(=O)O)c3)C2=O)cc1,73*,nt,nt,nt,32,88*
CCc1ccc(-c2nc(CSCC(=O)NC3CC3)c(C)o2)cc1,111*,-1,-1,2,98*,97*
O=[N+]([O-])c1cc(-c2ccccc2)cc([N+](=O)[O-])c1O,79*,nt,nt,nt,100*,89*
CCCn1c(N2CCC(Cc3ccccc3)CC2)nc2c1c(=O)[nH]c(=O)n2C,49,0,5,3,29,39
O=S(=O)(/C=C/C=C/S(=O)(=O)c1ccccc1)c1ccccc1,85*,nt,nt,nt,80*,29
CC(O)CN=c1cc(-c2ccccc2)oc2ccc(Cl)cc12 (centres undefined),-111,0,-1,3,nt,nt
O=C(Nc1ccc(OC(F)(F)F)cc1)c1ccc2nc[nH]c2c1,-29,4,3,-2,nt,nt
Cc1nc2ccccc2cc1OCc1ccc(Cl)cc1,78*,-3,1,2,92*,73*
O=C(CC1(O)C(=O)Nc2ccc(Br)cc21)c1ccccc1 (centres undefined),-13,nt,nt,nt,nt,nt
CCNC(=O)C1(C)CCN(C(=O)c2ccc(-c3ccccc3)cc2)C1 (centres undefined),-8,nt,nt,nt,nt,nt
Cc1ccccc1OC(C)C(=O)NCCCN1CCOCC1 (centres undefined),6,-6,0,1,nt,nt
O=C(O)CCNC(=O)c1ccc(NC(=O)Cc2ccc(Cl)cc2)cc1,23,1,2,1,nt,nt
O=C(CCNS(=O)(=O)c1cccc2nsnc12)Nc1ccc2c(c1)OCCO2,-8,3,0,4,nt,nt
COc1ccc(CNc2ncnc3sccc23)cc1,94*,-2,-1,4,82*,63
COc1ccccc1-[n+]1c(C)cc(/C=C2\Sc3ccccc3N2C)cc1C,92*,4,-1,-10,97*,83*

# Screening results deposited in PubChem by The Scripps Research Institute Molecular Screening Center.
